From ChEMBL document CHEMBL4138124, “Antineoplastic Agents. 605. Isoquinstatins” (2018)
Numbered stars: 1 amine (or outer) side, 2 acyl side, 3 side chain; on linkers, the order of the positions; unused ones are H or OH. Square brackets hold non-standard residues; d marks the D form. Peptide text beside a SMILES is read from it. * marks the point of attachment. Dolaproine = CO[C@@H]([C@@H]1CCCN1)[C@@H](C)C(=O)O; Hexanoyl(6-maleimido) = O=C1C=CC(=O)N1CCCCCC(=O)*; Dil = CC[C@H](C)[C@H](NC)[C@@H](CC(=O)O)OC; PABC = O=C(OCc1ccc(N[*:1])cc1)[*:2]; Cit = NC(=O)NCCC[C@H](N)C(=O)O; NMeV = CN[C@H](C(=O)O)C(C)C; X1 = c1cc(CCN*)c2cnccc2c1; X2 = c1cc(CCN*)c2ccncc2c1; X3 = c1cc2ccc(CCN*)cc2cn1

Legend:
Assay type in all cases: functional
SF-268 = experiment: Growth inhibition of human SF268 cells after 48 hrs by SRB assay; settings: SF-268, 48 h
How it was run: (§1)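 Cells grown in RPMI1640 with 5% fetal bovine serum, seeded in 96-well plates and incubated 24 h before serial dilutions of compound were added. After a further 48 h, cells were fixed with trichloroacetic acid, stained with sulforhodamine B and read on a plate reader. GI50 (concentration giving 50% reduction in net protein increase) was calculated from optical density data.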

NCI-H460 = experiment: Growth inhibition of human NCI-H460 cells after 48 hrs by SRB assay; settings: NCI-H460, 48 h; how it was run: as §1
DU-145 = experiment: Growth inhibition of human DU145 cells after 48 hrs by SRB assay; settings: DU-145, 48 h; how it was run: as §1
MCF7 = experiment: Growth inhibition of human MCF7 cells after 48 hrs by SRB assay; settings: MCF7, 48 h; how it was run: as §1
KM-20L2 = experiment: Growth inhibition of human KM20L2 cells after 48 hrs by SRB assay; settings: KM-20L2, 48 h; how it was run: as §1
BXPC-3 = experiment: Growth inhibition of human BxPC3 cells after 48 hrs by SRB assay; settings: BXPC-3, 48 h; how it was run: as §1

Row | Compound | GI50 (NCI-H460) | GI50 (DU-145) | GI50 (MCF7) | GI50 (BXPC-3) | GI50 (SF-268) | GI50 (KM-20L2)
1 | CC[C@H](C)[C@@H]([C@@H](CC(=O)N1CCC[C@H]1[C@H](OC)[C@@H](C)C(=O)NCCc1ccc2cccnc2c1)OC)N(C)C(=O)[C@@H](NC(=O)[C@H](C(C)C)N(C)C)C(C)C | 1.19 nM |  |  |  | 0.03 nM | 
2 | CC[C@H](C)[C@@H]([C@@H](CC(=O)N1CCC[C@H]1[C@H](OC)[C@@H](C)C(=O)NCCc1cccc2cnccc12)OC)N(C)C(=O)[C@@H](NC(=O)[C@H](C(C)C)N(C)C)C(C)C | 17.3 nM | 2.79 nM | 0.279 nM | 7.31 nM | 0.266 nM | 0.385 nM
3 | CC[C@H](C)[C@@H]([C@@H](CC(=O)N1CCC[C@H]1[C@H](OC)[C@@H](C)C(=O)NCCc1cccc2ccncc12)OC)N(C)C(=O)[C@@H](NC(=O)[C@H](C(C)C)N(C)C)C(C)C | 9.03 nM | 0.053 nM | 0.133 nM | 4.25 nM | 0.07 nM | 0.146 nM
4 | CC[C@H](C)[C@@H]([C@@H](CC(=O)N1CCC[C@H]1[C@H](OC)[C@@H](C)C(=O)NCCc1cccc2ccncc12)OC)N(C)C(=O)[C@@H](NC(=O)[C@@H](NC)C(C)C)C(C)C (H-[NMeV]V[Dil][Dolaproine]-X1) | 122 nM | 0.42 nM | 0.271 nM | 40.6 nM | 0.135 nM | 0.542 nM
5 | CC[C@H](C)[C@@H]([C@@H](CC(=O)N1CCC[C@H]1[C@H](OC)[C@@H](C)C(=O)NCCc1cccc2cnccc12)OC)N(C)C(=O)[C@@H](NC(=O)[C@@H](NC)C(C)C)C(C)C (H-[NMeV]V[Dil][Dolaproine]-X2) | 42 nM | 0.677 nM | 0.095 nM | 11 nM | 0.132 nM | 0.271 nM

Second part, led by results:

Row | GI50 (NCI-H460) | GI50 (DU-145) | GI50 (MCF7) | GI50 (BXPC-3) | Compound | GI50 (SF-268) | GI50 (KM-20L2)
6 | 9.3 nM | 0.033 nM | 0.186 nM | 4.39 nM | CC[C@H](C)[C@@H]([C@@H](CC(=O)N1CCC[C@H]1[C@H](OC)[C@@H](C)C(=O)NCCc1ccc2ccncc2c1)OC)N(C)C(=O)[C@@H](NC(=O)[C@H](C(C)C)N(C)C)C(C)C | 0.068 nM | 0.399 nM
7 | 54.2 nM | 0.122 nM | 0.149 nM | 44.7 nM | CC[C@H](C)[C@@H]([C@@H](CC(=O)N1CCC[C@H]1[C@H](OC)[C@@H](C)C(=O)NCCc1ccc2ccncc2c1)OC)N(C)C(=O)[C@@H](NC(=O)[C@@H](NC)C(C)C)C(C)C (H-[NMeV]V[Dil][Dolaproine]-X3) | 0.325 nM | 0.569 nM
8 | 2240 nM | 23.2 nM | 22.4 nM | 524 nM | CC[C@H](C)[C@@H]([C@@H](CC(=O)N1CCC[C@H]1[C@H](OC)[C@@H](C)C(=O)NCCc1cccc2ccncc12)OC)N(C)C(=O)[C@@H](NC(=O)[C@H](C(C)C)N(C)C(=O)OCc1ccc(NC(=O)[C@H](CCCNC(N)=O)NC(=O)[C@@H](NC(=O)CCCCCN2C(=O)C=CC2=O)C(C)C)cc1)C(C)C ({Hexanoyl(6-maleimido)}-V[Cit][PABC][NMeV]V[Dil][Dolaproine]-X1) | 16.5 nM | 32.2 nM
9 | 396 nM | 26.9 nM | 21.7 nM | 307 nM | CC[C@H](C)[C@@H]([C@@H](CC(=O)N1CCC[C@H]1[C@H](OC)[C@@H](C)C(=O)NCCc1cccc2cnccc12)OC)N(C)C(=O)[C@@H](NC(=O)[C@H](C(C)C)N(C)C(=O)OCc1ccc(NC(=O)[C@H](CCCNC(N)=O)NC(=O)[C@@H](NC(=O)CCCCCN2C(=O)C=CC2=O)C(C)C)cc1)C(C)C ({Hexanoyl(6-maleimido)}-V[Cit][PABC][NMeV]V[Dil][Dolaproine]-X2) | 9.72 nM | 30.7 nM
10 | 448 nM | 15.7 nM | 18 nM | 149 nM | CC[C@H](C)[C@@H]([C@@H](CC(=O)N1CCC[C@H]1[C@H](OC)[C@@H](C)C(=O)NCCc1ccc2ccncc2c1)OC)N(C)C(=O)[C@@H](NC(=O)[C@H](C(C)C)N(C)C(=O)OCc1ccc(NC(=O)[C@H](CCCNC(N)=O)NC(=O)[C@@H](NC(=O)CCCCCN2C(=O)C=CC2=O)C(C)C)cc1)C(C)C ({Hexanoyl(6-maleimido)}-V[Cit][PABC][NMeV]V[Dil][Dolaproine]-X3) | 9.72 nM | 32.2 nM
